The source of these data is ChEMBL document CHEMBL4513216, “Probing the Open Global Health Chemical Diversity Library for Multistage-Active Starting Points for Next-Generation Antimalarials” (ACS Infect Dis, 2020).

The data set can be described thus: Toxicity liver stage against HepG2, at 10uM. It counts as cell-based. Also noted: test concentration 10 uM, cell line HepG2-A16-CD81EGFP. The conditions noted are these: human, HepG2-A16-CD81EGFP cells; read-out: INHIBITION
The method, boiled down:
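Uninfected HepG2-A16-CD81EGFP cells, 3 × 10^3 per well, 1536-well, plated on prespotted compound at 10 μM final, parasite-free screening media added to match infected plates; puromycin 10 μM positive, DMSO 0.5% negative; run in parallel with 48 h PbLuc assay at 37 °C, 5% CO2; viability by CellTiter-Glo luminescence, normalized to controls.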
Turning to `O=C(c1nc(Cc2c[nH]c3ccccc23)no1)N1CCOCC1`, the cytotoxicity at 10 µM is 11.1%.
With `C[C@@H](O)CNC(=O)c1nc(CC(=O)Nc2cccc(C(F)(F)F)c2)no1`, the cytotoxicity at 10 µM was 8.35%.
With `CC1=Nc2c(c(=O)[nH]n2C(C)C)C(c2ccsc2)S1` (centres undefined), the cytotoxicity at 10 µM is -2.92%.
Consider `Cn1c(CN2CCOCC2)cc(=O)c(O)c1CN1CCCCC1`, for which the cytotoxicity at 10 µM was -3.15%.
In the case of `Cc1noc(C)c1C(=O)Nc1ccc2ncn(CC(C)C)c(=O)c2c1`, the cytotoxicity at 10 µM amounted to 8.75%.
The figure for `Cc1n[nH]/c(=N\C(=O)c2c3c(nc4onc(C)c24)CCC3)s1` is -1.88%; for `COC(=O)Cn1cccc(S(=O)(=O)N2CCC(C)CC2)c1=O` it is -2.85%; for `CC(C)(C)C(=O)Cn1nc(-c2ccccc2F)ccc1=O` it is -8.46%.
For the compound `O=C(NCCCN1CCOCC1)c1cccc(OCc2ccccc2)c1`, the cytotoxicity at 10 µM is -4.87%.
The figure for `COc1ccc(N2CCN(C(=O)C(C)n3cc(Br)cn3)CC2)cc1` (centres undefined) is 11.4%; for `COCCNc1cc(C)nn2cnnc12` it is -1.63%; for `Cn1c(=O)oc2cc(S(=O)(=O)N3CCCCC3)c(Cl)cc21` it is 19%.
For `CCn1ncc(CN(C)C(=O)c2ccn(C)n2)c1C`, the cytotoxicity at 10 µM was determined as 6.5%.
For the compound `COc1cc(C2SCC(=O)Nc3[nH]ncc32)cc2c1OCO2` (centres undefined), the cytotoxicity at 10 µM is 5.28%.
For the compound `CCNC(=O)c1nnc2ccc(N3CCOCC3)cc2n1`, the cytotoxicity at 10 µM stood at 3.56%.
Turning to `O=C(CC1CC1)N1C[C@@H](O)[C@H](N2CCN(c3ccccc3)CC2)C1`, the cytotoxicity at 10 µM was -0.38%.
The figure for `CC(C)(C)c1cc(C(=O)N2CCC(c3cnccn3)CC2)[nH]n1` is 0.775%; for `O=C(CC1CCCC1)N1CCCC1c1ccc(CN2CCOCC2)cn1` (centres undefined) it is 1.37%.
The figure for `O=C1Nc2ccccc2CNC12CCN(CC1CCCC1)CC2` is 6.39%; for `CC(C)CNC(=O)c1cc(C2CC2)nc2c1c(C1CCCN1)nn2C` (centres undefined) it is 15.9%.
With `O=C(N1CCCCC1)N1CCN(c2ccc(Cl)nn2)C(=O)C1` the figure was 8.24%.
For `CC(C)(C)c1n[nH]c(C2CN(CCNC3CCCCC3)CCO2)n1` (centres undefined), the cytotoxicity at 10 µM came to 6.86%.
Regarding `CC(=O)c1c(C)cc(C)c(CS(=O)(=O)c2nccn2C)c1C`, the cytotoxicity at 10 µM is -4.28%.
Turning to `FC(F)(F)C1CCCn2c(CNCc3cccs3)nnc21` (centres undefined), the cytotoxicity at 10 µM worked out at 3.79%.
With `Cc1ccc(CC(=O)N2CCCCC2Cn2cccn2)cn1` (centres undefined) the figure was -130%; with `Cc1n[nH]c(C)c1NC(=O)CN1CCCC1Cn1cncn1` (centres undefined), 15.5%.
For the compound `COc1cccc(CNCCc2cc(F)cc3c2OCOC3)c1OC`, the cytotoxicity at 10 µM worked out at 4.32%.
With `CC/C=C(/C)C(=O)N1CCN(C2=NCC(C)S2)CC1` (centres undefined) the figure was -145%.
The figure for `CCN(Cc1ccoc1)C(C(N)=O)c1ccc(C#N)cc1` (centres undefined) is -18.6%.
With `COc1cccc(CNCCNS(=O)(=O)Cc2ccccc2)c1`, the cytotoxicity at 10 µM was determined as 13.4%.
With `COc1ccc(C)c2c1N(C(=O)c1ccc3nnc(C)n3c1)CCC2` the figure was 2.84%; with `CCOc1ccc(NC(=O)N2CCC(n3cncn3)CC2)cc1Cl`, -7.22%.
With `Cc1cnn(CCCNCc2csc(COc3ccccc3)n2)c1` the figure was 5.34%.
The figure for `CC(=O)Nc1cc(Br)cnc1OCC(F)(F)F` is 5.69%.
As for `COc1ccc(N2CCCN(CC(=O)N3CCNC(=O)C3)CC2)cc1`, the cytotoxicity at 10 µM was 6.06%.
`CS(=O)(=O)c1cc(S(N)(=O)=O)ccc1NCC1CCCO1` (centres undefined): the cytotoxicity at 10 µM amounted to 6.26%.
The figure for `CN(Cc1ccco1)Cc1ccccc1CNC(=O)c1ccc[nH]1` is -4.11%.
The figure for `CCc1ncc2c(n1)CN(Cc1nnc(C)o1)CC2` is -12.1%; for `CC1c2ncc(Cn3cccn3)n2CCN1S(=O)(=O)C1CC1` (centres undefined) it is -108%; for `COCCN1CCN(c2cc(OC)ncn2)Cc2ccc(C)nc21` it is -99.2%.
Consider `Cn1ccc(-c2cc(C(=O)N3CCOCC3)c3ccccn23)n1`, for which the cytotoxicity at 10 µM amounted to 7.9%.
With `COCCNC(=O)[C@H]1C[C@@H]2CCN(Cc3ccoc3)C[C@H]2O1` the figure was 2.31%; with `CCCSCC(=O)N1CCCC(CO)(CCC)C1` (centres undefined), 4.86%; with `Cc1ccc(O)c(CN2CCCCC2CCN2CCOCC2)c1` (centres undefined), 4.25%.
For `COC(=O)c1ccc(CNC(=O)CN2C[C@@H](NC(C)=O)[C@H](C(C)C)C2)o1`, the cytotoxicity at 10 µM is -0.921%.
As to `Cc1ccc([C@@H]2CN(C(=O)CCc3cc(Cl)no3)C[C@H]2N(C)C)cc1`, the cytotoxicity at 10 µM turned out to be 6.74%.
In the case of `COc1ncccc1C1CC(=O)NCc2nc3ccccn3c21` (centres undefined), the cytotoxicity at 10 µM is -5.72%.
With `N#Cc1c(C2CCOC2)cc(-c2ccc(N3CCCCC3)cc2)nc1N` (centres undefined) the figure was -8.78%; with `Nc1cc(C(=O)N2CCOC(Cc3cccc(C(F)(F)F)c3)C2)ccn1` (centres undefined), -1.97%; with `O=C(O)C1(Oc2cccc(F)c2)CCN(c2ccncc2)CC1`, 0.423%.
Consider `Cc1cc(CN(C)c2nc(-c3ccco3)nc3c2CCN(C)CC3)on1`, for which the cytotoxicity at 10 µM stood at 9.34%.
With `Cc1c[nH]c(CN(C)C(=O)[C@@]23CNC[C@@H]2CN(c2ncccn2)C3)n1` the figure was -2.4%; with `Cc1nnc(N2CCC(CCn3ccnc3C)CC2)o1`, -8.14%.
In the case of `O=C1CC(c2ncc(-c3ccc4c(c3)OCCO4)[nH]2)CN1C1CC1` (centres undefined), the cytotoxicity at 10 µM was -4.62%.
With `Cc1cnc(C)c(N2CCN(CCCc3[nH]nc(C)c3C)CC2)n1` the figure was -10%; with `O=C(O)c1ccnc(-c2ccnc(N3CCC(F)(F)CC3)n2)c1`, -12.3%.
For the compound `NCCN1C(=O)CC[C@H]2CN(Cc3ccc4occc4c3)CC[C@H]21`, the cytotoxicity at 10 µM is -1.14%.
The figure for `CC(=O)NCCn1ccnc1-c1cccc(C(C)N(C)C)c1` (centres undefined) is 2.4%; for `Cc1cc(C(=O)N2C[C@@H](CN3CCOCC3)C[C@H](CO)C2)nc(C)n1` it is 3.63%; for `O=C(NCc1ccccc1-n1cccn1)C1CC2(CCNCC2)CN1` (centres undefined) it is -0.413%.
Consider `CCCc1nc(CN(CC)C(=O)c2ccc(OC)c(OC)c2)no1`, for which the cytotoxicity at 10 µM is -6.93%.
Turning to `COc1ccccc1OCCCN1CC=C(c2cnn(C)c2)CC1`, the cytotoxicity at 10 µM was found to be 8.32%.
In the case of `CCCN(Cc1nccn1C)C(=O)c1cc(C(C)C)on1`, the cytotoxicity at 10 µM worked out at 4.24%.
For `CCn1cncc1CNC(=O)c1ccc(C2CCCN2C(=O)COC)s1` (centres undefined), the cytotoxicity at 10 µM came out at 6.48%.
The figure for `CCc1cc(N2CCC(NCCc3nc(C)c(C)s3)CC2)nc(C)n1` is 0.902%; for `CC(C)(C)NC(=O)c1ccccc1NC(=O)c1ccncc1` it is -10.3%.
As for `O=C(O)C(c1ccc2c(c1)OCCO2)N1CCC(N2CCOCC2)CC1` (centres undefined), the cytotoxicity at 10 µM was -0.809%.
With `O=C(c1cc(=O)[nH]c(=O)[nH]1)N1CCCCC1c1ccc(F)cc1` (centres undefined) the figure was -10.2%; with `CC(C)c1nc(C2CCCN(C(=O)c3ccc(N(C)C)nn3)C2)no1` (centres undefined), -9.71%; with `CCN(CC)c1ccc(C(=O)N2CCC(c3nc(C)no3)CC2)cn1`, -7.42%.
The figure for `CN(CC(=O)N1CCCC1)C(=O)Cc1csc(-c2ncccn2)n1` is -9.51%.
With `O=C(NCc1ccc(-c2ccn[nH]2)cc1)N1CCC(N2CCCC2)C1` (centres undefined) the figure was -8.35%.
As for `Cc1cccc(-c2ccc(C(=O)NCC(C)(C)C(N)=O)c(=O)[nH]2)c1`, the cytotoxicity at 10 µM is -10.5%.
With `CNC(=O)C1CCC(NC(=O)N(C)Cc2c(C)noc2C)CC1` (centres undefined), the cytotoxicity at 10 µM is -13.7%.
Turning to `O=C(Nc1cn[nH]c1)c1ccc(O)nc1`, the cytotoxicity at 10 µM was -1.09%.
The figure for `CC(C)c1nc(C2CCCN2CC(=O)N2CCNC2=O)no1` (centres undefined) is -8.96%.
With `CC(NC(=O)NCCn1ccnc1)c1ccc2c(c1)NC(=O)CO2` (centres undefined) the figure was -7.36%.
As for `COc1ccc2cc(C(=O)N3CCCCC3CC(N)=O)[nH]c2c1` (centres undefined), the cytotoxicity at 10 µM was -12.3%.
The figure for `O=C(NCCNC(=O)c1scnc1Cl)c1ccccc1` is 8.45%; for `CCc1n[nH]c(C2CN(Cc3nccn3CC)CCO2)n1` (centres undefined) it is -1.85%.
As to `CC(C)c1nccn1C1CCCN(C(=O)c2ccc3[nH]nnc3c2)C1` (centres undefined), the cytotoxicity at 10 µM was 1.9%.
For the compound `O=C1CCCCN1c1cccc(CNC2CCCC2)c1`, the cytotoxicity at 10 µM was 6.86%.
With `CN(Cc1cn2c(n1)CN(C(=O)CC1CC1)CC2)Cc1ccco1` the figure was -2.21%.
Consider `CC(=O)N1CC(=O)N(c2cnn(C)c2)CC12CCN(CC1CC1)C2` (centres undefined), for which the cytotoxicity at 10 µM was -2.58%.
The figure for `CNC(=O)[C@H]1C[C@@H]2CN(S(=O)(=O)c3ccccc3)C[C@@H]2N1C` is -5.27%; for `O=C(c1cccc(Cl)c1)N1CC[C@H]2[C@H]1CCN2CC1CCOCC1` it is -0.696%.
The figure for `O=C(Cc1ccsc1)N1C[C@@H]2COC[C@]2(COCc2cccnc2)C1` is 2.98%; for `CC(=O)N1[C@H](CN(C)C)C[C@@H]2CN(C(=O)c3cccc(F)c3)CC[C@@H]21` it is 5.85%; for `CS(=O)(=O)NCc1cnc2n1CCN(Cc1ccsc1)CC2` it is -7.96%.
The figure for `CCC1=N[C@@]2(CC[C@@H]3CN(Cc4cccc(Cl)c4)C[C@@H]32)C(=O)N1C` is -102%; for `O=C(CC1CC1)N1CCC2(CC1)CN(c1cccnc1)C(=O)CO2` it is -90.8%.
With `CC(C)CN1CCC2(C=C(C(=O)N(C)C)c3ccccc32)CC1`, the cytotoxicity at 10 µM is -97.4%.
Regarding `CCOc1ccc(C(=O)N2C[C@@H]3CC[C@H]2CN(C(=O)C2CCC2)C3)cc1`, the cytotoxicity at 10 µM was -4.68%.
The figure for `c1ccc(CNc2ncc(CN3CC[C@@H]4CC[C@H](C3)N4)cn2)cc1` is -3.8%.
